# Test results published in ChEMBL document CHEMBL5058577, “EUbOPEN Chemogenomics Library 2 (Multiplex)” (2022).
# Values joined by “and” are separate entries in the source; they are usually repeats but may differ in a detail not shown here. Equal values may be shown once.
# Test system: HEK-293T
# Experiment: Multiplex assay against HEK293T
# Assay type: toxicity, cell-based
# Conditions: human
# Method in brief: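 Per cents of healthy-nucleus cells form the tubulin, mitochondrial-mass and membrane-permeability phenotype values. Live cells were stained at seeding with Hoechst33342, BioTracker Green Microtubule Cytoskeleton Dye, MitoTracker Red and Annexin V Alexa Fluor 680. After compound addition they were imaged on a CQ1 microscope at 37°C and 5% CO2, and CellPathfinder machine-learning gating split them into Hoechst high-intensity objects or normal cells, normal cells into healthy, pyknosed or fragmented nuclei, and pyknosed cells into mitotic or apoptotic.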
# [1] = 12 h, 10 µM, compound concentration 10 uM, replicate 1
# [2] = 12 h, 10 µM, compound concentration 10 uM, replicate 2
# [3] = 24 h, 10 µM, compound concentration 10 uM, replicate 1
# [4] = 24 h, 10 µM, compound concentration 10 uM, replicate 2
# [5] = 48 h, 10 µM, compound concentration 10 uM, replicate 1
# [6] = 48 h, 10 µM, compound concentration 10 uM, replicate 2
# [7] = 12 h, 1 µM, compound concentration 1 uM, replicate 1
# [8] = 12 h, 1 µM, compound concentration 1 uM, replicate 2
# [9] = 24 h, 1 µM, compound concentration 1 uM, replicate 1
# [10] = 24 h, 1 µM, compound concentration 1 uM, replicate 2
# [11] = 48 h, 1 µM, compound concentration 1 uM, replicate 1
# [12] = 48 h, 1 µM, compound concentration 1 uM, replicate 2
smiles,measurement,setting,value
CC(=O)O[C@H]1C(=O)[C@@]2(C)[C@H]([C@H](OC(=O)c3ccccc3)[C@]3(O)C[C@H](OC(=O)[C@H](O)[C@@H](NC(=O)c4ccccc4)c4ccccc4)C(C)=C1C3(C)C)[C@]1(OC(C)=O)CO[C@@H]1C[C@@H]2O [PACLITAXEL],Population Apoptotic (%),[1],41% and 51%
same,Population Fragmented Nuclei (%),[1],7% and 4%
same,Population Healthy Nuclei (%),[1],74% and 79%
same,Population Hoechst High Intensity Objects (%),[1],16% and 12%
same,Population Membrane Permeable-Phenotype (%),[1],0%
same,Population Mitochondria Different-Phenotype (%),[1],79% and 70%
same,Population Mitotic Cells (%),[1],58% and 48%
same,Population Normal (%),[1],83% and 87%
same,Population Pyknosed Nuclei (%),[1],17% and 15%
same,Population Tubulin-Different-Phenotype (%),[1],11% and 9%
same,Population Apoptotic (%),[2],56% and 47%
same,Population Fragmented Nuclei (%),[2],5% and 2%
same,Population Healthy Nuclei (%),[2],64% and 75%
same,Population Hoechst High Intensity Objects (%),[2],14%
same,Population Mitochondria Different-Phenotype (%),[2],84% and 85%
same,Population Mitotic Cells (%),[2],43% and 52%
same,Population Normal (%),[2],85%
same,Population Pyknosed Nuclei (%),[2],29% and 22%
same,Population Tubulin-Different-Phenotype (%),[2],16% and 17%
same,Population Apoptotic (%),[3],35% and 34%
same,Population Fragmented Nuclei (%),[3],10% and 9%
same,Population Healthy Nuclei (%),[3],70% and 73%
same,Population Hoechst High Intensity Objects (%),[3],16% and 14%
same,Population Membrane Permeable-Phenotype (%),[3],0%
same,Population Mitochondria Different-Phenotype (%),[3],72% and 68%
same,Population Mitotic Cells (%),[3],64% and 65%
same,Population Normal (%),[3],83% and 85%
same,Population Pyknosed Nuclei (%),[3],18% and 16%
same,Population Tubulin-Different-Phenotype (%),[3],8% and 7%
same,Population Apoptotic (%),[4],47% and 55%
same,Population Fragmented Nuclei (%),[4],8% and 7%
same,Population Healthy Nuclei (%),[4],75%
same,Population Hoechst High Intensity Objects (%),[4],15%
same,Population Mitochondria Different-Phenotype (%),[4],82% and 75%
same,Population Mitotic Cells (%),[4],52% and 44%
same,Population Normal (%),[4],84%
same,Population Pyknosed Nuclei (%),[4],17%
same,Population Tubulin-Different-Phenotype (%),[4],16% and 11%
same,Population Apoptotic (%),[5],29% and 38%
same,Population Fragmented Nuclei (%),[5],15% and 10%
same,Population Healthy Nuclei (%),[5],68% and 75%
same,Population Hoechst High Intensity Objects (%),[5],11% and 10%
same,Population Membrane Permeable-Phenotype (%),[5],0%
same,Population Mitochondria Different-Phenotype (%),[5],64% and 60%
same,Population Mitotic Cells (%),[5],70% and 62%
same,Population Normal (%),[5],88% and 89%
same,Population Pyknosed Nuclei (%),[5],15% and 14%
same,Population Tubulin-Different-Phenotype (%),[5],2% and 6%
same,Population Apoptotic (%),[6],69% and 57%
same,Population Fragmented Nuclei (%),[6],13%
same,Population Healthy Nuclei (%),[6],70% and 73%
same,Population Mitochondria Different-Phenotype (%),[6],70% and 68%
same,Population Mitotic Cells (%),[6],30% and 42%
same,Population Pyknosed Nuclei (%),[6],19% and 13%
same,Population Tubulin-Different-Phenotype (%),[6],11%
C[C@H](NC(=O)c1c(C(F)F)nn(C)c1Oc1cccc(C(F)(F)F)c1)c1ccc(C(=O)O)cc1 [PALUPIPRANT],Population Apoptotic (%),[7],40%
same,Population Fragmented Nuclei (%),[7],6%
same,Population Healthy Nuclei (%),[7],80%
same,Population Hoechst High Intensity Objects (%),[7],7%
same,Population Membrane Permeable-Phenotype (%),[7],0%
same,Population Mitochondria Different-Phenotype (%),[7],44%
same,Population Mitotic Cells (%),[7],59%
same,Population Normal (%),[7],92%
same,Population Pyknosed Nuclei (%),[7],13%
same,Population Tubulin-Different-Phenotype (%),[7],28%
same,Total Cell Count,[7],407
same,Population Apoptotic (%),[8],27%
same,Population Healthy Nuclei (%),[8],83%
same,Population Hoechst High Intensity Objects (%),[8],5%
same,Population Mitochondria Different-Phenotype (%),[8],60%
same,Population Mitotic Cells (%),[8],72%
same,Population Normal (%),[8],94%
same,Population Pyknosed Nuclei (%),[8],10%
same,Total Cell Count,[8],475
same,Population Apoptotic (%),[1],38%
same,Population Fragmented Nuclei (%),[1],7%
same,Population Healthy Nuclei (%),[1],76%
same,Population Hoechst High Intensity Objects (%),[1],7%
same,Population Membrane Permeable-Phenotype (%),[1],0%
same,Population Mitochondria Different-Phenotype (%),[1],55%
same,Population Mitotic Cells (%),[1],61%
same,Population Normal (%),[1],92%
same,Population Pyknosed Nuclei (%),[1],16%
same,Population Tubulin-Different-Phenotype (%),[1],40%
same,Total Cell Count,[1],371
same,Population Apoptotic (%),[2],60%
same,Population Fragmented Nuclei (%),[2],5%
same,Population Healthy Nuclei (%),[2],77%
same,Population Hoechst High Intensity Objects (%),[2],10%
same,Population Mitochondria Different-Phenotype (%),[2],68%
same,Population Mitotic Cells (%),[2],40%
same,Population Normal (%),[2],89%
same,Population Pyknosed Nuclei (%),[2],17%
same,Population Tubulin-Different-Phenotype (%),[2],27%
same,Total Cell Count,[2],293
same,Population Apoptotic (%),[9],36%
same,Population Fragmented Nuclei (%),[9],9%
same,Population Healthy Nuclei (%),[9],80%
same,Population Hoechst High Intensity Objects (%),[9],5%
same,Population Membrane Permeable-Phenotype (%),[9],1%
same,Population Mitochondria Different-Phenotype (%),[9],27%
same,Population Mitotic Cells (%),[9],63%
same,Population Normal (%),[9],94%
same,Population Pyknosed Nuclei (%),[9],10%
same,Population Tubulin-Different-Phenotype (%),[9],18%
same,Total Cell Count,[9],527
same,Population Apoptotic (%),[10],46%
same,Population Fragmented Nuclei (%),[10],7%
same,Population Healthy Nuclei (%),[10],83%
same,Population Hoechst High Intensity Objects (%),[10],4%
same,Population Membrane Permeable-Phenotype (%),[10],0%
same,Population Mitochondria Different-Phenotype (%),[10],35%
same,Population Mitotic Cells (%),[10],53%
same,Population Normal (%),[10],95%
same,Population Pyknosed Nuclei (%),[10],9%
same,Population Tubulin-Different-Phenotype (%),[10],19%
same,Total Cell Count,[10],604
same,Population Apoptotic (%),[3],26%
same,Population Fragmented Nuclei (%),[3],9%
same,Population Healthy Nuclei (%),[3],74%
same,Population Hoechst High Intensity Objects (%),[3],3%
same,Population Membrane Permeable-Phenotype (%),[3],0%
same,Population Mitochondria Different-Phenotype (%),[3],46%
same,Population Mitotic Cells (%),[3],73%
same,Population Normal (%),[3],96%
same,Population Pyknosed Nuclei (%),[3],16%
same,Population Tubulin-Different-Phenotype (%),[3],29%
same,Total Cell Count,[3],465
same,Population Apoptotic (%),[4],55%
same,Population Fragmented Nuclei (%),[4],7%
same,Population Healthy Nuclei (%),[4],79%
same,Population Hoechst High Intensity Objects (%),[4],7%
same,Population Mitochondria Different-Phenotype (%),[4],52%
same,Population Mitotic Cells (%),[4],44%
same,Population Normal (%),[4],92%
same,Population Pyknosed Nuclei (%),[4],13%
same,Population Tubulin-Different-Phenotype (%),[4],19%
same,Total Cell Count,[4],353
same,Population Apoptotic (%),[11],25%
same,Population Fragmented Nuclei (%),[11],13%
same,Population Healthy Nuclei (%),[11],79%
same,Population Hoechst High Intensity Objects (%),[11],2%
same,Population Membrane Permeable-Phenotype (%),[11],1%
same,Population Mitochondria Different-Phenotype (%),[11],17%
same,Population Mitotic Cells (%),[11],75%
same,Population Normal (%),[11],97%
same,Population Pyknosed Nuclei (%),[11],7%
same,Population Tubulin-Different-Phenotype (%),[11],13%
same,Total Cell Count,[11],916
same,Population Apoptotic (%),[12],21%
same,Population Fragmented Nuclei (%),[12],14%
same,Population Healthy Nuclei (%),[12],78%
same,Population Hoechst High Intensity Objects (%),[12],4%
same,Population Membrane Permeable-Phenotype (%),[12],0%
same,Population Mitochondria Different-Phenotype (%),[12],18%
same,Population Mitotic Cells (%),[12],78%
same,Population Normal (%),[12],95%
same,Population Pyknosed Nuclei (%),[12],6%
same,Population Tubulin-Different-Phenotype (%),[12],9%
same,Total Cell Count,[12],867
same,Population Apoptotic (%),[5],29%
same,Population Fragmented Nuclei (%),[5],18%
same,Population Healthy Nuclei (%),[5],75%
same,Population Hoechst High Intensity Objects (%),[5],1%
same,Population Membrane Permeable-Phenotype (%),[5],1%
same,Population Mitochondria Different-Phenotype (%),[5],24%
same,Population Mitotic Cells (%),[5],70%
same,Population Normal (%),[5],98%
same,Population Pyknosed Nuclei (%),[5],6%
same,Population Tubulin-Different-Phenotype (%),[5],16%
same,Total Cell Count,[5],821
same,Population Apoptotic (%),[6],28%
same,Population Fragmented Nuclei (%),[6],15%
same,Population Healthy Nuclei (%),[6],77%
same,Population Hoechst High Intensity Objects (%),[6],3%
same,Population Membrane Permeable-Phenotype (%),[6],0%
same,Population Mitochondria Different-Phenotype (%),[6],28%
same,Population Mitotic Cells (%),[6],71%
same,Population Normal (%),[6],96%
same,Population Tubulin-Different-Phenotype (%),[6],17%
same,Total Cell Count,[6],554
